Consider 35 compounds from ChEMBL document CHEMBL1268869, “Structural optimization and biological evaluation of substituted bisphenol A derivatives as beta-amyloid peptide aggregation inhibitors” (J Med Chem, 2010).

The source made the active and inactive calls. The calls are words filed in the database; no cut-off is given here.

The IC50 is the midpoint of a concentration-inhibition curve. By inhibition is commonly meant the drop in the measured response relative to a control, in per cent.

A short description of series [1]: Inhibition of amyloid beta (1-42) aggregation by thioflavin T fluorescence method. Put shortly: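 Compound (2 μL of 0.1–10.0 mM) was mixed with 4 μL of 50 μM Aβ1-42 in PBS pH 7.4 containing 11% ethanol, 2 h at room temperature. Then 40 μM ThT in PBS/10% ethanol was added. Fluorescence was read with excitation 430 nm and emission 488 nm.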
Series [2] is described as follows: Inhibition of gamma-secretase by fluorogenic substrate assay. Put shortly: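 Membrane protein (10 μg/well) was incubated with 6 μM fluorogenic substrate and compound in reaction buffer, 100 μL final, at 37 C for 5 h. Fluorescence was read at excitation 355 nm and emission 440 nm. L685,458 was the reference inhibitor. Dose-response curves were fitted by nonlinear regression.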

A short description of series [3]: Inhibition of amyloid beta (12-28) fibrillation assessed as increase in beta-turn conformational component at 3:1 compound to protein ratio by CD spectroscopy assay. Conditions: concentration not given here. Put shortly:
(§1)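 HFIP-treated Aβ12-28 was dissolved in 50% TFE/water at 80 μM, with compound at 1:3 protein:compound. CD spectra were taken in a 0.1 cm path cuvette. Secondary-structure content (helix, β-sheet, turn) was obtained by spectral deconvolution.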

The subject of series [4] is PC-12. The series is described as follows: Neuroprotective activity against rat PC12 cells assessed as reversal of amyloid beta (1 to 42)-induced neuronal damage after 48 hrs by MTT assay. The series is classed as functional, cell-based. In a few lines:
(§2)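 Differentiated PC-12 cells (10 000/well) received compound diluted in Aβ1-42 solution (5% DMSO water stock), giving final 10 μM Aβ1-42 with 0–3 μM compound (0.01–3 μM; dose curve 0.003–3 μM), for 48 h. MTT absorbance at 570 nm was normalized to full-kill and media controls. 3 independent experiments × 3 replicates.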
In general terms: Formazan colour is commonly taken as a measure of viable cells.

Series [5] can be described thus: Inhibition of amyloid beta (12-28) fibrillation assessed as increase in beta-sheet conformation at 3:1 compound to protein ratio by CD spectroscopy assay. The note with it: concentration not given here. Put shortly:
as §1

For series [6], the system named is PC-12. Nature of the series: Cytotoxicity against rat PC12 cells at 1 uM by MTT assay. The series is classed as cell-based. The note with it: pc-12, 1 µM. Put shortly:
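Differentiated PC-12 cells in DMEM with 10% heat-inactivated FBS and 2 mM L-glutamine, 37 C, 5% CO2. Plated at 10 000 cells/well and treated 24 h later with compound diluted in medium (0.1 nM to 100 μM) for 48 h. MTT read at 570 nm. Viability scaled between media and 5 μM staurosporine controls. At least 3 independent experiments × 3 replicates.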

Series [7] is described as follows: Inhibition of amyloid beta (1 to 42) fibrillation after 5 days at -80 degC by PICUP assay. In a few lines: (§3)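 Aβ1-42 was HFIP-treated, sonicated 30 min, dried under nitrogen and redissolved in water. Photo-crosslinking used Ru(bpy)3Cl2 and APS (Aβ/Ru/APS 1/4/80) under a 150 W xenon lamp for 3 s, then quench, 95 C for 5 min and 15% tricine SDS-PAGE. Monomer/(dimer+tetramer) band pixels were compared.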

A short description of series [8]: Inhibition of amyloid beta (1 to 42) fibrillation after 5 days at 37 degC by PICUP assay. In a few lines:
as §3

Series [9] concerns PC-12. The series is described as follows: Neuroprotective activity against rat PC12 cells assessed as reversal of amyloid beta (1 to 42)-induced neuronal damage in at 3 uM after 48 hrs by MTT assay. It is filed as functional. Put shortly: as §2
The nature of series [10]: Inhibition of amyloid beta (12-28) fibrillation assessed as decrease in alpha-helix component at 3:1 compound to protein ratio by CD spectroscopy assay. Conditions: concentration not given here.
Series [11] in a line: Inhibition of amyloid beta (1 to 42) fibrillation after 27 days by AFM assay. The note with it: in the assay text read “after 17 days” for “after 27 days”. In a few lines: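 For fibril formation, 200 μM Aβ1-42 in water/DMSO was kept 17 days at 37 C. These fibrils were then incubated with compound (10 mM stock) or DMSO for 27 days at 37 C. Samples were diluted 5-fold in water, dried on mica and imaged by tapping-mode AFM.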

In series [12] the test system is PC-12. The series is described as follows: Neuroprotective activity against rat PC12 cells assessed as reversal of amyloid beta (1 to 42)-induced neuronal damage in at 1 uM after 48 hrs by MTT assay. The series is classed as functional. In a few lines:
as §2

Take `CC(C)(c1cc(Br)c(OCC(O)CN2CCOCC2)c(Br)c1)c1cc(Br)c(OCC(O)CN2CCOCC2)c(Br)c1` (stereo not drawn): the half-inhibitory concentration (IC50) in series [1] (read-out: IC50) turned out to be 26 µM.

As to `Cc1cc(C(C)(C)c2cc(C)c(OCC(O)CN3CCN(C(=O)OC(C)(C)C)CC3)c(C)c2)cc(C)c1OCC(O)CN1CCN(C(=O)OC(C)(C)C)CC1` (stereo not drawn), the figures for the IC50 in [1] (read-out: IC50) and in series [2] were 0.4 µM and 1.82 µM, respectively.

As for `Cc1cc(C2(c3cc(C)c(OCC(O)CN4CCN(C)CC4)c(C)c3)CCCCCC2)cc(C)c1OCC(O)CN1CCN(C)CC1` (stereo not drawn), in [1] (read-out: IC50), the IC50 stood at 32 µM. In the case of `Cc1cc(C2(c3cc(C)c(OCC(O)CN4CCOCC4)c(C)c3)CCCCC2)cc(C)c1OCC(O)CN1CCOCC1` (stereo not drawn), the IC50 result in [1] is given as “Not Active”. Consider `CN1CCN(CC(O)COc2ccc(C(C)(C)c3ccc(OCC(O)CN4CCN(C)CC4)cc3)cc2)CC1` (stereo not drawn), for which the IC50 entry in [1] is on record as “Not Active”. Turning to `Cc1cc(C2(c3cc(C)c(OCC(O)CN4CCN(C)CC4)c(C)c3)CCCC2)cc(C)c1OCC(O)CN1CCN(C)CC1` (stereo not drawn), the IC50 in series [1] (read-out: IC50) came to 56 µM. On to `CC(C)(c1cc(Br)c(OCC(O)CN2CCC3(CC2)OCCO3)c(Br)c1)c1cc(Br)c(OCC(O)CN2CCC3(CC2)OCCO3)c(Br)c1` (stereo not drawn), for which the IC50 in [1] (read-out: IC50) was found to be 4.7 µM. With `CC1CC(C)CN(CC(O)COc2c(Br)cc(C(C)(C)c3cc(Br)c(OCC(O)CN4CC(C)CC(C)C4)c(Br)c3)cc2Br)C1` (stereo not drawn), the inhibition in series [3] stood at 13.7%; in series [5], 17.4%; in series [10] it was 40.4%. In addition, the Activity entry in the series with PC-12 [4] was “Dose-dependent effect”; in the series on PC-12 [6], “Non-toxic”; in the series with PC-12 [9] it was 104.2%; in the series on PC-12 [12], 96.6%. The IC50 stood at 0.8 µM with PC-12 [4] (PC-12, 48 h); 4.8 µM in series [1] (read-out: IC50); 5.57 µM in series [2]. For the same compound, the inhibition entry in series [7], in series [8] and in series [11] was “Active” each time.

With `Cc1cc(C(C)(C)c2cc(C)c(OCC(O)CN3CC(C)CC(C)C3)c(C)c2)cc(C)c1OCC(O)CN1CC(C)CC(C)C1` (stereo not drawn), the IC50 in [1] (read-out: IC50) was found to be 8.9 µM. Take `CN1CCN(CC(O)COc2c(Br)cc(C3(c4cc(Br)c(OCC(O)CN5CCN(C)CC5)c(Br)c4)CCCC3)cc2Br)CC1` (stereo not drawn): the IC50 in series [1] (read-out: IC50) amounted to 24 µM. As for `CC(c1cc(Br)c(OCC(O)CN2CCN(C)CC2)c(Br)c1)c1cc(Br)c(OCC(O)CN2CCN(C)CC2)c(Br)c1` (stereo not drawn), in series [1] (read-out: IC50), the IC50 came to 25 µM. As for `CCCCN(CCCC)CC(O)COc1c(Br)cc(C(C)(C)c2cc(Br)c(OCC(O)CN(CCCC)CCCC)c(Br)c2)cc1Br` (stereo not drawn), the IC50 in series [1] (read-out: IC50) came to 0.27 µM.

Consider `Cc1cc(C(C)(C)c2cc(C)c(OCC(O)CN3CCCCCC3)c(C)c2)cc(C)c1OCC(O)CN1CCCCCC1` (stereo not drawn), for which the IC50 in series [1] (read-out: IC50) was found to be 6.2 µM. Regarding `Cc1cc(C(C)(C)c2cc(C)c(OCC(O)CN3CCOCC3)c(C)c2)cc(C)c1OCC(O)CN1CCOCC1` (stereo not drawn), the IC50 entry in series [1] is “Not Active”. Consider `CN1CCN(CC(O)COc2ccc(C3(c4ccc(OCC(O)CN5CCN(C)CC5)c(Br)c4)CCCCC3)cc2Br)CC1` (stereo not drawn), for which the IC50 in [1] (read-out: IC50) came out at 13 µM. Still for that read-out and setting: to `Cc1cc(C(C)(C)c2cc(C)c(OCC(O)CN3CCN(Cc4ccccc4)CC3)c(C)c2)cc(C)c1OCC(O)CN1CCN(Cc2ccccc2)CC1` (stereo not drawn) belongs 6.2 µM. Take `Cc1cc(C(C)(C)c2cc(C)c(OCC(O)CN3CCN(C)CC3)c(C)c2)cc(C)c1OCC(O)CN1CCN(C)CC1` (stereo not drawn): in [1], the IC50 result was “Not Active”. On the same count and under the same terms, as for `Cc1cc(C(C)(C)c2ccc(OCC(O)CN3CCOCC3)c(C)c2)ccc1OCC(O)CN1CCOCC1` (stereo not drawn), the entry is “Not Active”.

For the compound `OC(COc1c(Br)cc(C2(c3cc(Br)c(OCC(O)CN4CCOCC4)c(Br)c3)CCCC2)cc1Br)CN1CCOCC1` (stereo not drawn), the IC50 entry in [1] is reported as “Not Active”. For the compound `CN1CCN(CC(O)COc2c(Br)cc(C(C)(C)c3cc(Br)c(OCC(O)CN4CCN(C)CC4)c(Br)c3)cc2Br)CC1` (stereo not drawn), the IC50 in [1] (read-out: IC50) worked out at 23 µM. For the compound `CC(C)(c1ccc(OCC(O)CN2CCOCC2)cc1)c1ccc(OCC(O)CN2CCOCC2)cc1` (stereo not drawn), in [1], the IC50 result is recorded as “Not Active”. As for `Cc1cc(C)cc(NCC(O)COc2c(C)cc(C(C)(C)c3cc(C)c(OCC(O)CNc4cc(C)cc(C)c4)c(C)c3)cc2C)c1` (stereo not drawn), in series [1], the IC50 result is “Not Active”. Regarding `Cc1cc(C(C)(C)c2cc(C)c(OCC(O)CN3CCCCC3)c(C)c2)cc(C)c1OCC(O)CN1CCCCC1` (stereo not drawn), the IC50 in [1] (read-out: IC50) is 43 µM. For `Cc1cc(C(C)(C)c2cc(C)c(OCC(O)CNc3ccc(C(C)(C)C)cc3)c(C)c2)cc(C)c1OCC(O)CNc1ccc(C(C)(C)C)cc1` (stereo not drawn), in series [1], the IC50 result is “Not Active”. Turning to `Cc1cc(C(C)(C)c2cc(C)c(OCC(O)CN3CCCC3)c(C)c2)cc(C)c1OCC(O)CN1CCCC1` (stereo not drawn), the IC50 in [1] (read-out: IC50) was 11 µM.

Regarding `Cc1cc(C2(c3cc(C)c(OCC(O)CN4CCOCC4)c(C)c3)CCCCCC2)cc(C)c1OCC(O)CN1CCOCC1` (stereo not drawn), the IC50 result in series [1] is recorded as “Not Active”.

Consider `Cc1cc(C(C)(C)c2cc(C)c(OCC(O)CN3CCC4(CC3)OCCO4)c(C)c2)cc(C)c1OCC(O)CN1CCC2(CC1)OCCO2` (stereo not drawn), for which the IC50 in series [1] (read-out: IC50) was 20 µM. `Cc1cc(C2(c3cc(C)c(OCC(O)CN4CCOCC4)c(C)c3)CCCC2)cc(C)c1OCC(O)CN1CCOCC1` (stereo not drawn): in series [1], the half-maximal inhibitory concentration (IC50) result was “Not Active”.

As to `CN1CCN(CC(O)COc2c(Br)cc(C(c3cc(Br)c(OCC(O)CN4CCN(C)CC4)c(Br)c3)(C(F)(F)F)C(F)(F)F)cc2Br)CC1` (stereo not drawn), in series [1] (read-out: IC50), the IC50 is 24 µM. `CN1CCN(CC(O)COc2ccc(C(c3ccc(OCC(O)CN4CCN(C)CC4)cc3)(C(F)(F)F)C(F)(F)F)cc2)CC1` (stereo not drawn): the IC50 in series [1] (read-out: IC50) came to 380 µM.

For the compound `OC(COc1c(Br)cc(C(c2cc(Br)c(OCC(O)CN3CCOCC3)c(Br)c2)(C(F)(F)F)C(F)(F)F)cc1Br)CN1CCOCC1` (stereo not drawn), the IC50 result in series [1] is reported as “Not Active”. On the same count and under the same terms, to `OC(COc1ccc(C(c2ccc(OCC(O)CN3CCOCC3)cc2)(C(F)(F)F)C(F)(F)F)cc1)CN1CCOCC1` (stereo not drawn) belongs “Not Active”. As for `Cc1cc(C2(c3cc(C)c(OCC(O)CN4CCN(C)CC4)c(C)c3)CCCCC2)cc(C)c1OCC(O)CN1CCN(C)CC1` (stereo not drawn), the IC50 in [1] (read-out: IC50) turned out to be 70 µM. For the compound `CC(C)(c1ccc(OCC(O)CN2CCCCC2)cc1)c1ccc(OCC(O)CN2CCCCC2)cc1` (stereo not drawn), the IC50 in series [1] (read-out: IC50) came out at 110 µM. With `CC(C)(C)c1ccc(NCC(O)COc2c(Br)cc(C(C)(C)c3cc(Br)c(OCC(O)CNc4ccc(C(C)(C)C)cc4)c(Br)c3)cc2Br)cc1` (stereo not drawn), the concentration for half-maximal inhibition (IC50) result in series [1] is “Not Active”.
